In experiment [1] the target is T1, Potassium voltage-gated channel subfamily A member 3 (Homo sapiens, UniProt P22001). The experiment in a line: Inhibition of human Kv1.3 expressed in Xenopus laevis oocytes at 1 uM at -90 mV holding potential by two-electrode voltage clamp assay relative to control. In general terms: In two-electrode clamp one electrode senses voltage and the other passes current.

In experiment [2] the target is Potassium voltage-gated channel subfamily A member 5 (Rattus norvegicus) (UniProt P19024). The experiment in a line: Inhibition of rat Kv1.5 expressed in Xenopus laevis oocytes at 1 uM at -90 mV holding potential by two-electrode voltage clamp assay relative to control. The format is cell-based.
The subject of experiment [3] is Potassium voltage-gated channel subfamily H member 1 (Homo sapiens). The experiment in a line: Inhibition of human Kv10.1 expressed in Xenopus laevis oocytes at 1 uM at -90 mV holding potential by two-electrode voltage clamp assay relative to control.
Experiment [4] has as its target Potassium voltage-gated channel subfamily A member 2 (Homo sapiens, UniProt P16389). The experiment can be described thus: Inhibition of human Kv1.2 expressed in CHO cells at -80 mV holding potential by whole cell automated patch clamp method. Type of experiment: cell-based. In outline: (§1)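 Human channels stably expressed in CHO cells, dissociated with 0.05% trypsin-EDTA, held in serum-free medium and resuspended in extracellular solution just before recording. Whole-cell QPatch recordings used a -80 mV holding potential and 500 ms steps to +30 mV at 0.067 Hz. Series resistance was 80% compensated with P/n leak subtraction. After 0.1% DMSO vehicle, four escalating concentrations were applied cumulatively.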

Experiment [5] has as its target Potassium voltage-gated channel subfamily A member 6 (Rattus norvegicus, UniProt P17659). The experiment in a line: Inhibition of rat Kv1.6 expressed in Xenopus laevis oocytes at -90 mV holding potential by two-electrode voltage clamp assay. Type of experiment: cell-based. In outline: (§2)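 Stage V-VI Xenopus laevis oocytes were injected with 50 nL cRNA (1 ng/nL). Currents were recorded by two-electrode voltage clamp. IC50 values come from at least 3 independent experiments and are given as mean ± standard error.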

The target in experiment [6] is Potassium voltage-gated channel subfamily A member 1 (Rattus norvegicus) (UniProt P10499). The experiment in a line: Inhibition of rat Kv1.1 expressed in Xenopus laevis oocytes at 1 uM at -90 mV holding potential by two-electrode voltage clamp assay relative to control. Type of experiment: cell-based.
Experiment [7] has as its target Potassium voltage-gated channel subfamily A member 6 (Homo sapiens, UniProt P17658). The experiment in a line: Inhibition of human Kv1.6 expressed in CHO cells at -80 mV holding potential by whole cell automated patch clamp method. Type of experiment: cell-based. In outline: as §1
Background: In patch-clamp work, channel activity is measured electrically.

Experiment [8] addresses Potassium voltage-gated channel subfamily A member 5 (Homo sapiens, UniProt P22460). The experiment in a line: Inhibition of human Kv1.5 expressed in CHO cells at -80 mV holding potential by whole cell automated patch clamp method. Type of experiment: cell-based.
In experiment [9] the target is T1, Potassium voltage-gated channel subfamily A member 3. The experiment can be described thus: Inhibition of human Kv1.3 expressed in Xenopus laevis oocytes at -90 mV holding potential by two-electrode voltage clamp assay.
Target sequence in this assay (P22001 whole entry, looked up): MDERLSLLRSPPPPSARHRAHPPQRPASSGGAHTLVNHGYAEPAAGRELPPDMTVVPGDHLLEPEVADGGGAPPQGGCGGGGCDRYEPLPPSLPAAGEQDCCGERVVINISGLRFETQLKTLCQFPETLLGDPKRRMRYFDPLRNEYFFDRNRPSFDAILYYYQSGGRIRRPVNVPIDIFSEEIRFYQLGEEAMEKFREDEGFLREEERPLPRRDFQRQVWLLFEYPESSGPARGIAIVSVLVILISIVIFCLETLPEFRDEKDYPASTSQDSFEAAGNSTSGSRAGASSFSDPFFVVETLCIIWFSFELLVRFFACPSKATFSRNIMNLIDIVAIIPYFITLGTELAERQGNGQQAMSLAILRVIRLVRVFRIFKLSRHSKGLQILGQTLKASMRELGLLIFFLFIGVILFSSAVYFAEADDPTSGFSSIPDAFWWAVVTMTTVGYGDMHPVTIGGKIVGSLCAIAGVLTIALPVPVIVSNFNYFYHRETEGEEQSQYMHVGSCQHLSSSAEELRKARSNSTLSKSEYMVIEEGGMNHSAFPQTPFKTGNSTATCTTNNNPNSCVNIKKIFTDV
For experiment [10], the target named is Potassium voltage-gated channel subfamily A member 4 (Rattus norvegicus, UniProt P15385). The experiment in a line: Inhibition of rat Kv1.4 expressed in Xenopus laevis oocytes at -90 mV holding potential by two-electrode voltage clamp assay. Type of experiment: cell-based. In short, it runs like this: as §2
The target in experiment [11] is Potassium voltage-gated channel subfamily A member 4 (Rattus norvegicus) (UniProt P15385). The experiment in a line: Inhibition of rat Kv1.4 expressed in Xenopus laevis oocytes at 1 uM at -90 mV holding potential by two-electrode voltage clamp assay relative to control. The format is cell-based.
Experiment [12] concerns the target Potassium voltage-gated channel subfamily A member 2 (Rattus norvegicus) (UniProt P63142). The experiment in a line: Inhibition of rat Kv1.2 expressed in Xenopus laevis oocytes at 1 uM at -90 mV holding potential by two-electrode voltage clamp assay relative to control. The format is cell-based.
Experiment [13] concerns the target Potassium voltage-gated channel subfamily A member 4 (Homo sapiens, UniProt P22459). The experiment in a line: Inhibition of human Kv1.4 expressed in CHO cells at -80 mV holding potential by whole cell automated patch clamp method. Type of experiment: cell-based. In outline:
as §1

The target of experiment [14] is T1, Potassium voltage-gated channel subfamily A member 3. The experiment can be described thus: Inhibition of human Kv1.3 expressed in CHO cells at -80 mV holding potential by whole cell automated patch clamp method. The format is cell-based. In short, it runs like this: as §1
The target of experiment [15] is Potassium voltage-gated channel subfamily A member 1 (Homo sapiens, UniProt Q09470). The experiment can be described thus: Inhibition of human Kv1.1 expressed in CHO cells at -80 mV holding potential by whole cell automated patch clamp method. Type of experiment: cell-based. In short, it runs like this:
as §1

The target in experiment [16] is Potassium voltage-gated channel subfamily A member 6 (Rattus norvegicus) (UniProt P17659). The experiment in a line: Inhibition of rat Kv1.6 expressed in Xenopus laevis oocytes at 1 uM at -90 mV holding potential by two-electrode voltage clamp assay relative to control. The format is cell-based.

Structures are written as SMILES. Calls of active or inactive are those of the source. The rule behind the calls is not given here. A value given as a limit tells only on which side of the number the result lay.

A word on the inhibition: it is how much of the control response was suppressed. One may read the IC50 as the concentration that inhibits the measured activity by half. Read a low IC50 as inhibition by little substance.

Chain of Potassium voltage-gated channel subfamily A member 2 (Rattus norvegicus) (P63142 whole entry): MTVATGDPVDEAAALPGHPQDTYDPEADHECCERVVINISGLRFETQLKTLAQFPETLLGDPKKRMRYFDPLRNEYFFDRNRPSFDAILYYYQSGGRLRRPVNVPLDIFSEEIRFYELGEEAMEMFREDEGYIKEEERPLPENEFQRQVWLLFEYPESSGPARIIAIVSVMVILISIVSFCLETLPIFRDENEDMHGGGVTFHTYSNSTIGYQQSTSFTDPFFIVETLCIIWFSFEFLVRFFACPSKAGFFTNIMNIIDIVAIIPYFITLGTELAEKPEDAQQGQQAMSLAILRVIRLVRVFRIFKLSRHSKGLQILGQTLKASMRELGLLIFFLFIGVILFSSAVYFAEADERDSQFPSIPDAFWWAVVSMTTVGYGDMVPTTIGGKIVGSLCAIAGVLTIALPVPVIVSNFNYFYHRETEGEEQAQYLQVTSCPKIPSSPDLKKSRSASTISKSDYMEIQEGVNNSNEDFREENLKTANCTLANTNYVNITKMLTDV
Chain of Potassium voltage-gated channel subfamily A member 5 (P22460 whole entry): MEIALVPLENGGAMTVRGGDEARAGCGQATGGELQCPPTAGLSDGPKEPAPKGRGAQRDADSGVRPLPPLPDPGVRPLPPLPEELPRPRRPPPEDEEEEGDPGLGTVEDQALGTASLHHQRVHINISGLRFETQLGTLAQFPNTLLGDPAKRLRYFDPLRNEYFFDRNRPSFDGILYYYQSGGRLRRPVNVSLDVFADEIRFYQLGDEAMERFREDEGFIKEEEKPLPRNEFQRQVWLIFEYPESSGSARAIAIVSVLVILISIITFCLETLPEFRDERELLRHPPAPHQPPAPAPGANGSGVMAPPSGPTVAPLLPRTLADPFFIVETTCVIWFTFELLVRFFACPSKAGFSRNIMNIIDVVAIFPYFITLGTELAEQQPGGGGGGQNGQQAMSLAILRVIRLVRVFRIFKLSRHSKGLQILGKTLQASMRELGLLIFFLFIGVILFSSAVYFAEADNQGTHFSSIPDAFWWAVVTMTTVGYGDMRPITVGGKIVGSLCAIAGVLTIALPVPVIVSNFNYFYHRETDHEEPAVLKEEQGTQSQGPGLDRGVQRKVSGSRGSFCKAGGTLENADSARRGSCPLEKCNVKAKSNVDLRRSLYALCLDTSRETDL
Chain of Potassium voltage-gated channel subfamily A member 1 (Q09470 whole entry): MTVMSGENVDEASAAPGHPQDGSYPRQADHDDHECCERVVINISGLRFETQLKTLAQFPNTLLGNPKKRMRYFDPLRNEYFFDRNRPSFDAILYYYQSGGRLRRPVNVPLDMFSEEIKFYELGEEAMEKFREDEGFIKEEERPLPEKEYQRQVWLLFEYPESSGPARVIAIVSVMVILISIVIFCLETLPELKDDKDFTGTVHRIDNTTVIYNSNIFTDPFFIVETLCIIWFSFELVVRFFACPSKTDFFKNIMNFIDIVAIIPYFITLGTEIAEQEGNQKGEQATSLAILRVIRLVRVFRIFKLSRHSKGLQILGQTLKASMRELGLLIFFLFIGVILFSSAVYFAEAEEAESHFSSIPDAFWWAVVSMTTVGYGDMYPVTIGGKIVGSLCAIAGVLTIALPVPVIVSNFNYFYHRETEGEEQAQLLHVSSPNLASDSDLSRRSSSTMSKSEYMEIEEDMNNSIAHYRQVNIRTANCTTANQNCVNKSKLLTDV
Chain of Potassium voltage-gated channel subfamily A member 1 (Rattus norvegicus) (P10499 whole entry): as the sequence (Q09470 whole entry) above, with V9A, V202I, N213T, M449I, V471A, A476G, T480A, A481T, N482D counted along it
Chain of Potassium voltage-gated channel subfamily A member 5 (Rattus norvegicus) (P19024 whole entry): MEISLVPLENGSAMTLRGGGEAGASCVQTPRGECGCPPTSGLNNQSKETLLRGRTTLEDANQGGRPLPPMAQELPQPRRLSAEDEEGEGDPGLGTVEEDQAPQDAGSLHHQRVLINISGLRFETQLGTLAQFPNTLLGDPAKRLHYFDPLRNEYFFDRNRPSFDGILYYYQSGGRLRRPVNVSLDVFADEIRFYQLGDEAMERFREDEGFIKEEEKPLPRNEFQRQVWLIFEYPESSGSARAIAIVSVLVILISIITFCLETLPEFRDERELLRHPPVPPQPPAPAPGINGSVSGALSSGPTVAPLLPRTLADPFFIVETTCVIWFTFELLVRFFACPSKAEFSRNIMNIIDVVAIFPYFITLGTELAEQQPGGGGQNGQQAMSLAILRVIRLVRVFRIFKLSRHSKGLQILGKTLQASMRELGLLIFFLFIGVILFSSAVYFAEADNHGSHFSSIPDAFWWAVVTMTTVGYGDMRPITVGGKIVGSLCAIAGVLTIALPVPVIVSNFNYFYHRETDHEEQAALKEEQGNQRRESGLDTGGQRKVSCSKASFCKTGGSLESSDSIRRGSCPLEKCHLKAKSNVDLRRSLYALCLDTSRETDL
Chain of Potassium voltage-gated channel subfamily A member 2 (P16389 whole entry): as the sequence (P63142 whole entry) above, with V9A, G198S, D355E counted along it
Chain of Potassium voltage-gated channel subfamily A member 6 (Rattus norvegicus) (P17659 whole entry): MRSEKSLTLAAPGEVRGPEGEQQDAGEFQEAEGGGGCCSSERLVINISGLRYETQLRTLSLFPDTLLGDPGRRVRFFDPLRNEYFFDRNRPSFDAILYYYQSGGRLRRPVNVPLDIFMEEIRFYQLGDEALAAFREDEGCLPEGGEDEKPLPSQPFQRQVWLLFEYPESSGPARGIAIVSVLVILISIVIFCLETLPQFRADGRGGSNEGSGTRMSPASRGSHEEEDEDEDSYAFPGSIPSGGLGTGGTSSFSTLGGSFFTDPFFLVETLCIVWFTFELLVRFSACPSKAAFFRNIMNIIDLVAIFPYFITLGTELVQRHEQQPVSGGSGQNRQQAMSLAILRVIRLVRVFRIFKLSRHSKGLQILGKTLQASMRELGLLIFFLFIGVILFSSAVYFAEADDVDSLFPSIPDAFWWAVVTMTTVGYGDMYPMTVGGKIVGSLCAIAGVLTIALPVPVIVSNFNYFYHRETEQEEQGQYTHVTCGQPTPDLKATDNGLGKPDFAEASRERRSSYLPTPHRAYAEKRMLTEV
Chain of Potassium voltage-gated channel subfamily A member 6 (Rattus norvegicus, UniProt P17659) (P17659 whole entry): as above

Turning to `Nc1ncc(/C=C/CNC(=O)c2cc(Br)c(Br)[nH]2)[nH]1` [OROIDIN], the inhibition in experiment [1] amounted to 58%; in experiment [11] it was 32%; in experiment [12], 10%. The inhibition entry in experiment [2], in [3], in experiment [6] and in experiment [16] was “inactive” each time. Besides, the IC50 in experiment [4] is above 30 µM; in experiment [5] it was above 10 µM; in [7], 4.9 µM; in [8], 16 µM; in experiment [9], 0.82 µM; in [10], 5.7 µM. For the same compound, the figures for the IC50 in experiment [13], in experiment [14] and in experiment [15] were 2.1 µM, 4.7 µM and above 30 µM, respectively.
As for `Nc1nc(/C=C/CNC(=O)c2cc(Cl)c(Cl)[nH]2)c[nH]1`, the inhibition result in [1], in experiment [3], in experiment [6], in [12] and in experiment [16] was “inactive” throughout. In addition, the inhibition in [2] amounted to 62%; in experiment [11], 90%. Further, the IC50 was above 30 µM in experiment [4]; 0.17 µM in [5]; 1.6 µM in [7]; 6.1 µM in experiment [8]; above 10 µM in experiment [9]; 0.6 µM in experiment [10]. Also, the IC50 in [13] is 1.5 µM; in experiment [14], 1.4 µM; in experiment [15] it was above 30 µM.
For the compound `Cc1[nH]c(C(=O)NC/C=C/c2c[nH]c(N)n2)c(Br)c1Br`, the inhibition entry in [1], in experiment [2], in experiment [3], in experiment [6] and in [12] was “inactive” in each case. The IC50 in [4] was above 30 µM; in experiment [5], above 10 µM; in experiment [7], 29 µM; in experiment [8], above 30 µM; in experiment [9] it was above 10 µM; in [10], 0.23 µM. Besides, the results for the IC50 in experiment [13], in experiment [14] and in [15] were 12 µM, 17 µM and above 30 µM, respectively. Moreover, the figures for the inhibition in experiment [11] and in experiment [16] were 33% and 41%, respectively.
As to `Nc1nc(/C=C/CNC(=O)c2cc(Br)c[nH]2)c[nH]1`, the inhibition is 32% in [1], 10% in [2], 11% in [11] and 22% in experiment [16]. The inhibition result in experiment [3], in [6] and in experiment [12] was “inactive” throughout. For the same compound, the IC50 was above 30 µM in experiment [4]; 3.7 µM in experiment [7]; 7.6 µM in [8]; 5.3 µM in experiment [13]; 2.5 µM in experiment [14]; above 30 µM in [15].
`Cc1[nH]c(C(=O)NC/C=C/c2c[nH]c(N)n2)cc1Cl`: the inhibition result in experiment [1], in experiment [3], in experiment [12] and in [16] was “inactive” in each case. The inhibition amounted to 72% in experiment [2], 68% in experiment [6] and 71% in experiment [11]. Further, the IC50 in experiment [4] is above 30 µM; in [5] it was above 10 µM; in experiment [7], 17 µM; in [8], above 30 µM; in experiment [9], above 10 µM; in experiment [10], 0.73 µM. The IC50 in experiment [13] is 15 µM; in [14], 25 µM; in [15], above 30 µM.
For `Nc1nc(/C=C/CNC(=O)c2cc3cc(F)ccc3[nH]2)c[nH]1`, in [1], the inhibition is 28%. The inhibition entry in experiment [2], in experiment [3], in [6], in [11], in experiment [12] and in experiment [16] was “inactive” each time. In addition, the IC50 is above 30 µM in experiment [4]; 7.9 µM in [7]; above 30 µM in experiment [8]; 8.8 µM in [13]; 14 µM in [14]; above 30 µM in experiment [15].
Consider `Nc1nc(/C=C/CNC(=O)c2cc3cc(Cl)ccc3[nH]2)c[nH]1`, for which the inhibition entry in experiment [1], in experiment [2], in [3], in experiment [6], in experiment [11] and in experiment [12] was “inactive” throughout. The inhibition entry in experiment [16] is “inactive”. For the same compound, the IC50 was above 30 µM in experiment [4]; 24 µM in [7]; above 30 µM in experiment [8]; 17 µM in [13]; 9 µM in experiment [14]; above 30 µM in experiment [15].
In the case of `Cc1[nH]c(C(=O)NC/C=C/c2c[nH]c(N)n2)cc1Br`, the inhibition entry in experiment [1], in [2], in [3], in [6] and in [12] was “inactive” in each case. The IC50 in experiment [4] is above 30 µM; in experiment [5], 9.8 µM; in experiment [7], 11 µM; in experiment [8], above 30 µM; in experiment [9], above 10 µM; in experiment [10] it was 0.38 µM. In addition, the IC50 in experiment [13] was 12 µM; in experiment [14] it was 25 µM; in experiment [15], above 30 µM. The inhibition amounted to 46% in experiment [11] and 63% in [16].
Regarding `Nc1ncc(/C=C/CNC(=O)c2ccc[nH]2)[nH]1` [CLATHRODIN], the inhibition entry in experiment [1], in [2], in experiment [3], in experiment [6], in experiment [11] and in [12] was “inactive” throughout. For the same compound, in [16], the inhibition result is “inactive”. For the same compound, the IC50 in experiment [4], in experiment [7], in experiment [8], in experiment [13], in experiment [14] and in experiment [15] was above 30 µM throughout.

Values taken from ChEMBL document CHEMBL4190320, “Clathrodin, hymenidin and oroidin, and their synthetic analogues as inhibitors of the voltage-gated potassium channels” (Eur J Med Chem, 2017).
